# According to ChEMBL document CHEMBL1135379, “Polyhydroxylated azepanes as new motifs for DNA minor groove binding agents” (2002):
# Experiments:
# HCT-116 = test: Tested for in vitro concentration required to inhibit growth by 50% against HCT116 human colon cancer cell line; type: functional
# HT-29 = test: Tested for in vitro concentration required to inhibit growth by 50% against HT-29 human colon cancer cell line; type: functional
# NCI/ADR-RES = test: Tested for in vitro concentration required to inhibit growth by 50% against MCF-7/ADR human breast cancer cell line cell line; type: functional
# MCF7 = test: Tested for in vitro concentration required to inhibit growth by 50% against MCF-7 human breast cancer cell line cell line; type: functional
# Nucleic Acid [1] = test: Concentration required to displace 50% of the ethidium from a preformed, intercalated complex; type: nucleic-acid assay
# Summary of the method: (§1)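 Ethidium displacement (Cain et al. method), pH 7.0. A preformed DNA–ethidium intercalated complex in HEPES buffer with NaCl and EDTA is titrated with ligand while intercalated-ethidium fluorescence is monitored. C50 is the ligand concentration that displaces 50% of the ethidium. K_app = (1.26 × K_e)/C50, using the known ethidium binding constant under these conditions. Means of three experiments.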
# Nucleic Acid [2] = test: Apparent binding constant was calculated; type: nucleic-acid assay; summary of the method: as §1
Structure (SMILES),GI50 (HCT-116) [µM],GI50 (HT-29) [µM],GI50 (MCF7) [µM],C50 (Nucleic Acid [1]) [µM],K app (Nucleic Acid [2]) [M⁻¹],GI50 (NCI/ADR-RES) [µM]
O=C(O)CCCc1ccc(N(CCCl)CCCl)cc1 [CHLORAMBUCIL],105,129,30,,,56
Cn1cc(NC(=O)c2cc(NC(=O)c3cc(NC=O)cn3C)cn2C)cc1C(=O)NCCC(=N)N,,,,1.8,6.7e+06,
N=C(N)c1ccc(OCCCOc2ccc(C(=N)N)cc2)cc1 [PROPAMIDINE],11,> 50,9,25.6,470000,
COc1cccc2c1C(=O)c1c(O)c3c(c(O)c1C2=O)C[C@@](O)(C(=O)CO)C[C@@H]3O[C@H]1C[C@H](N)[C@H](O)[C@H](C)O1 [DOXORUBICIN],0.023,0.056,0.013,,,16.7

# More lines, main results first:
GI50 (HCT-116) [µM],GI50 (HT-29) [µM],GI50 (MCF7) [µM],C50 (Nucleic Acid [1]) [µM],K app (Nucleic Acid [2]) [M⁻¹],Structure (SMILES),GI50 (NCI/ADR-RES) [µM]
6,23,24,,,"CC1(C)O[C@H]2[C@H](O1)[C@H](O)CN(Cc1ccc(OCCCOc3ccc(CN4CC(O)[C@H]5OC(C)(C)O[C@@H]5[C@H](O)C4)cc3)cc1)C[C@H]2O (single isomer, unassigned)",10
> 50,24,> 50,61.6,190000,"OC1CN(Cc2ccc(OCCCOc3ccc(CN4C[C@@H](O)[C@@H](O)[C@H](O)[C@H](O)C4)cc3)cc2)C[C@@H](O)[C@@H](O)C1O (single isomer, unassigned)",> 50
32,40,33,703,17000,CC1(C)O[C@H]2[C@H](O1)[C@H](O)CN(c1ccc(OCCCOc3ccc(N4C[C@@H](O)[C@H]5OC(C)(C)O[C@@H]5[C@H](O)C4)cc3)cc1)C[C@H]2O,> 50
,,,97,120000,"OC1CN(Cc2ccc(OCCCOc3ccc(CN4C[C@H](O)[C@@H](O)[C@H](O)[C@@H](O)C4)cc3)cc2)C[C@H](O)[C@@H](O)C1O (single isomer, unassigned)",
